From publication PMC7679043 (Molecular imaging and biology, 2020)
Entries after “also recorded” stand apart in the source; their conditions may differ. Read-outs that look alike come from different tables or passages of the source.

How the values were obtained:
S1PR1 [1] = conditions: read-out: IC50, nM S1PR1; binding affinity reported previously; cited from earlier work
S1PR2-5 = conditions: read-out: IC50, nM S1PR2-5; binding affinity reported previously; cited from earlier work
S1PR1 [2] = biological target: S1PR1 (Rattus norvegicus, UniProt P48303); type: in vivo; conditions: for Average uptake: 10–60 min post injection; for 2TCM VT: image-derived input function
Chain of S1PR1 (Rattus norvegicus, UniProt P48303) (P48303 whole entry): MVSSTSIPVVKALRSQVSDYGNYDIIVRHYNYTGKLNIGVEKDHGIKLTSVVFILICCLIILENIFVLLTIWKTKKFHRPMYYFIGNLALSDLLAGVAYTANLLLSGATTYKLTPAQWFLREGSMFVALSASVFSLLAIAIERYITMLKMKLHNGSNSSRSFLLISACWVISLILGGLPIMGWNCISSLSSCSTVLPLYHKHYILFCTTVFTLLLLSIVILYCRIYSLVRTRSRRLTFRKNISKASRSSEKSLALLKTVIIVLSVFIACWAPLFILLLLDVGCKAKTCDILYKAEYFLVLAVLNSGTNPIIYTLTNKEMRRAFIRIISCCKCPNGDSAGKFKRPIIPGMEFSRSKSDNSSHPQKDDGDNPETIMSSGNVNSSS
Method in brief: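 EAE and sham rats (n=3–4 per group per tracer) were held under 1.5–2% isoflurane/oxygen, centered on T13. After CT, each received a 15–22 MBq i.v. bolus, followed by 60-min dynamic list-mode PET. Lumbar spinal cord and bilateral carotid ROIs on co-registered PET/CT gave %ID/g TACs. Mean 10–60 min uptake and 2TCM VT (carotid image-derived input) were compared by two-tailed t-test (P<0.05).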

[3] = HPLC radiometabolite analysis of rat plasma and brain; type: in vivo; conditions: for level of the lipophilic radiometabolite / level of the polar radiometabolite / percentage of the parent compound: rat plasma
Method in brief: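 Adult male Sprague Dawley rats were given ~37 MBq tracer i.v. At set times post-injection they were killed by terminal exsanguination under surgical-plane anesthesia. Heparinized left-ventricle blood was spun to plasma, solvent-deproteinated and re-centrifuged. Whole brain was homogenized in cold PBS, then solvent-extracted, deproteinated and centrifuged. Supernatants ran on C18 HPLC with acetonitrile/0.1 M ammonium formate pH 4.5 (70/30) at 0.76 mL/min. Radioactive peaks were expressed as percentages.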

[4] = rat brain homogenate, 5 min p.i.
[5] = rat brain homogenate, 15 min p.i.
[6] = rat brain homogenate, 40 min p.i.
[7] = rat brain homogenate, 60 min p.i.

Compound: OCCOCc1ccc(-c2noc(-c3ccc(OCCF)c(C(F)(F)F)c3)n2)cc1 [TZ4877]
- IC50 (S1PR1 [1]): 14.01 ± 0.04 nM
- IC50 (S1PR2-5): > 1000 nM

Compound: OCCOCc1ccc(-c2noc(-c3ccc(OCC[18F])c(C(F)(F)F)c3)n2)cc1 [TZ4877]
- Average uptake (S1PR1 [2]; EAE rat lumbar spinal cord): 1.42 ± 0.14 %ID/g
- 2TCM VT (S1PR1 [2]; EAE rat lumbar spinal cord): 2.18 ± 0.20 mL/cc
- 2TCM VT Increase, % (S1PR1 [2]; EAE vs sham): 21.11%
- Average uptake Increase, % (S1PR1 [2]; EAE vs sham rat lumbar spinal cord, listed as 18F-TZ4877): 29.09%
- bone uptake/defluorination (S1PR1 [2]; PET images without CT co-registration, rat): no obvious bone uptake/defluorination
- initial tracer uptake at 20 min (S1PR1 [2]; rat spinal cord, 20 min): ~ 1.5 %ID/g
- tracer uptake / retention at 60 min (S1PR1 [2]; rat spinal cord, 60 min): > 1.0 %ID/g
- Average uptake (S1PR1 [2]; sham rat lumbar spinal cord, listed as 18F-TZ4877): 1.10 ± 0.06 %ID/g
- 2TCM VT (S1PR1 [2]; sham rat lumbar spinal cord): 1.80 ± 0.20 mL/cc
- hydrophilic radiometabolite [3, 4]: 6%
- parent tracer percentage [3, 4]: 78%
- hydrophilic radiometabolite [3, 5]: 2%
- parent tracer percentage [3, 5]: 89%
- hydrophilic radiometabolite [3, 6]: 10%
- parent tracer percentage [3, 6]: 65%
- hydrophilic radiometabolite [3, 7]: 14%
- parent tracer percentage [3, 7]: 68%
- lipophilic radiometabolite in brain ([3]; rat brain homogenate, listed as 18F-TZ4877): No lipophilic radioactive peak was detected; also recorded: not detected
- level of the lipophilic radiometabolite ([3]; 5 min p.i.): 14%
- level of the polar radiometabolite ([3]; 5 min p.i.): 7%
- percentage of the parent compound ([3]; 5 min p.i.): 75%
- level of the lipophilic radiometabolite ([3]; 15 min p.i.): 21%
- level of the polar radiometabolite ([3]; 15 min p.i.): 6%
- percentage of the parent compound ([3]; 15 min p.i.): 68%
- level of the lipophilic radiometabolite ([3]; 40 min p.i.): 26%
- level of the polar radiometabolite ([3]; 40 min p.i.): 5%
- percentage of the parent compound ([3]; 40 min p.i.): 66%
- level of the lipophilic radiometabolite ([3]; 60 min p.i.): 41%
- level of the polar radiometabolite ([3]; 60 min p.i.): 5%
- percentage of the parent compound ([3]; 60 min p.i.): 51%
